The test system of data set [1] is Glycogen phosphorylase. Description: Inhibition of glycogen phosphorylase at 100 uM.
Data set [2] addresses T1, Glucose-6-phosphatase catalytic subunit 1 (Homo sapiens) (UniProt P35575).
T1 sequence (whole entry): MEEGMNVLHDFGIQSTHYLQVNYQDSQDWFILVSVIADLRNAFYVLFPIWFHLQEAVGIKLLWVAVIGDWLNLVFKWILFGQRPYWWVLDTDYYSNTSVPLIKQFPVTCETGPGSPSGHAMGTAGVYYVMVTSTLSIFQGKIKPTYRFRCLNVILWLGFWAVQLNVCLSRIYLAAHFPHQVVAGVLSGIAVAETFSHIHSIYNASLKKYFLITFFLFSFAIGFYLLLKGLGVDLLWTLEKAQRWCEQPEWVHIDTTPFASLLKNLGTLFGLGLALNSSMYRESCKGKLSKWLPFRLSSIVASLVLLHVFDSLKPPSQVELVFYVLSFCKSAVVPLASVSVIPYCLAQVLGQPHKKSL
In words: Inhibition of glucose-6-phosphatase at 100 uM. In outline: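 Compound was preincubated 10 min with glucose-6-phosphatase in 1.0 mL of 0.3 M citrate (pH 6.0), 28 mM EDTA, 14 mM NaF and 200 mM glucose-6-phosphate. The mixture was incubated 30 min at 37 °C and stopped with 10% TCA. Released Pi in the supernatant was measured by Taussky–Shorr; activity is µmol Pi/min/mg protein.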

For data set [3], the target named is Maltase-glucoamylase (Homo sapiens) (UniProt O43451). Description: Inhibition of alpha-glucosidase at 100 uM. In outline: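 Purified α-glucosidase (0.1 mg/mL) was assayed in 67 mM sodium phosphate (pH 6.8) with 1.0 mg/mL glutathione, 1 mL. The reaction was started with 3.0 mg/mL pNPG and followed at 405 nm every 30 s for 3 min.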
Data set [4] deals with T2, Tyrosine-protein phosphatase non-receptor type 1 (Homo sapiens) (UniProt P18031).
T2 sequence (whole entry): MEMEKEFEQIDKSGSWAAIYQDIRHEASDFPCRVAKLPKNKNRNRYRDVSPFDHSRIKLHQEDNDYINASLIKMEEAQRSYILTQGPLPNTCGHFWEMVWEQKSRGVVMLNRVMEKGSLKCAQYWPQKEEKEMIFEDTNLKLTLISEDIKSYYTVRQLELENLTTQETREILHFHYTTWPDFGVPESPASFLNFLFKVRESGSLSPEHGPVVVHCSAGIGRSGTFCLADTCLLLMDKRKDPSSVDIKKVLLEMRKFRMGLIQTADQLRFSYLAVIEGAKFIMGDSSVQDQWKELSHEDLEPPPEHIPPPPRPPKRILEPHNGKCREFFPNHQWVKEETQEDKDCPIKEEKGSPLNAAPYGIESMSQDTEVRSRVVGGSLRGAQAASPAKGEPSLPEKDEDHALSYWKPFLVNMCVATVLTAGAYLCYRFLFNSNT
In words: Inhibition of PTP1B at 100 uM. In outline:
(§1)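 The PTP-1B assay used 10 mM pNPP in 50 mM HEPES (pH 7.0) with 1 mM DTT and 2 mM EDTA, 1.0 mL, 37 °C for 30 min. It was stopped with 0.1 N NaOH and read at 410 nm. p-Nitrophenolate was calculated with ε 1.78 × 10⁴ M⁻¹ cm⁻¹. Sodium vanadate was the reference.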

Data set [5] relates to Rattus norvegicus. In words: Antihyperglycemic activity in Sprague-Dawley rat assessed as inhibition of streptozotocin-induced increase in blood glucose level at 100 mg/kg, po after 24 hrs. Format: functional. Details: scale not given: the % may be the effect or the level left. In outline:
(§2)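 Overnight-fasted male Sprague–Dawley rats were made diabetic with streptozotocin 60 mg/kg ip in 100 mM citrate (pH 4.5). Rats with glucose >10 mM at 48 h and a baseline of 140–270 mg/dL were used, 5 per group. Test suspension or 1% gum acacia vehicle was given orally, then sucrose 2.5 g/kg orally 30 min later. Glucose was read at 30–1440 min; % activity is from AUC versus vehicle (Dunnett test).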

For data set [6], the target named is T3, Tyrosine-protein phosphatase non-receptor type 1 (Homo sapiens, UniProt P18031).
T3 sequence (P18031 whole entry): T2 sequence (whole entry)
In words: Inhibition of PTP1B. In outline:
as §1

Data set [7] concerns Rattus norvegicus. Description: Antihyperglycemic activity in Sprague-Dawley rat assessed as inhibition of streptozotocin-induced increase in blood glucose level at 100 mg/kg, po after 5 hrs. Format: functional. Details: scale not given: the % may be the effect or the level left. In outline:
as §2

The test system of data set [8] is Rattus norvegicus. Description: Toxicity in Sprague-Dawley rat up to 250 mg/kg, po. Format: organism-based. Details: dose 250 mg/kg, route oral. Conditions: in vivo.
Data set [9] is described as follows: Solubility in triple distilled water. Format: physicochemical.
The target of data set [10] is Glycogen phosphorylase. In words: Inhibition of glycogen phosphorylase.

The source of these data is ChEMBL document CHEMBL1153999, “5,6-Diarylanthranilo-1,3-dinitriles as a new class of antihyperglycemic agents” (Bioorg Med Chem Lett, 2009).

Each structure is given as a SMILES string. pIC50: −log10 of the molar value. In brackets after ≈: the same amount, converted by molar mass. Activity calls are given as the source filed them. The calls are words filed in the database; no cut-off is given here.

Maltase-glucoamylase (Homo sapiens), sequence (O43451 whole entry, looked up): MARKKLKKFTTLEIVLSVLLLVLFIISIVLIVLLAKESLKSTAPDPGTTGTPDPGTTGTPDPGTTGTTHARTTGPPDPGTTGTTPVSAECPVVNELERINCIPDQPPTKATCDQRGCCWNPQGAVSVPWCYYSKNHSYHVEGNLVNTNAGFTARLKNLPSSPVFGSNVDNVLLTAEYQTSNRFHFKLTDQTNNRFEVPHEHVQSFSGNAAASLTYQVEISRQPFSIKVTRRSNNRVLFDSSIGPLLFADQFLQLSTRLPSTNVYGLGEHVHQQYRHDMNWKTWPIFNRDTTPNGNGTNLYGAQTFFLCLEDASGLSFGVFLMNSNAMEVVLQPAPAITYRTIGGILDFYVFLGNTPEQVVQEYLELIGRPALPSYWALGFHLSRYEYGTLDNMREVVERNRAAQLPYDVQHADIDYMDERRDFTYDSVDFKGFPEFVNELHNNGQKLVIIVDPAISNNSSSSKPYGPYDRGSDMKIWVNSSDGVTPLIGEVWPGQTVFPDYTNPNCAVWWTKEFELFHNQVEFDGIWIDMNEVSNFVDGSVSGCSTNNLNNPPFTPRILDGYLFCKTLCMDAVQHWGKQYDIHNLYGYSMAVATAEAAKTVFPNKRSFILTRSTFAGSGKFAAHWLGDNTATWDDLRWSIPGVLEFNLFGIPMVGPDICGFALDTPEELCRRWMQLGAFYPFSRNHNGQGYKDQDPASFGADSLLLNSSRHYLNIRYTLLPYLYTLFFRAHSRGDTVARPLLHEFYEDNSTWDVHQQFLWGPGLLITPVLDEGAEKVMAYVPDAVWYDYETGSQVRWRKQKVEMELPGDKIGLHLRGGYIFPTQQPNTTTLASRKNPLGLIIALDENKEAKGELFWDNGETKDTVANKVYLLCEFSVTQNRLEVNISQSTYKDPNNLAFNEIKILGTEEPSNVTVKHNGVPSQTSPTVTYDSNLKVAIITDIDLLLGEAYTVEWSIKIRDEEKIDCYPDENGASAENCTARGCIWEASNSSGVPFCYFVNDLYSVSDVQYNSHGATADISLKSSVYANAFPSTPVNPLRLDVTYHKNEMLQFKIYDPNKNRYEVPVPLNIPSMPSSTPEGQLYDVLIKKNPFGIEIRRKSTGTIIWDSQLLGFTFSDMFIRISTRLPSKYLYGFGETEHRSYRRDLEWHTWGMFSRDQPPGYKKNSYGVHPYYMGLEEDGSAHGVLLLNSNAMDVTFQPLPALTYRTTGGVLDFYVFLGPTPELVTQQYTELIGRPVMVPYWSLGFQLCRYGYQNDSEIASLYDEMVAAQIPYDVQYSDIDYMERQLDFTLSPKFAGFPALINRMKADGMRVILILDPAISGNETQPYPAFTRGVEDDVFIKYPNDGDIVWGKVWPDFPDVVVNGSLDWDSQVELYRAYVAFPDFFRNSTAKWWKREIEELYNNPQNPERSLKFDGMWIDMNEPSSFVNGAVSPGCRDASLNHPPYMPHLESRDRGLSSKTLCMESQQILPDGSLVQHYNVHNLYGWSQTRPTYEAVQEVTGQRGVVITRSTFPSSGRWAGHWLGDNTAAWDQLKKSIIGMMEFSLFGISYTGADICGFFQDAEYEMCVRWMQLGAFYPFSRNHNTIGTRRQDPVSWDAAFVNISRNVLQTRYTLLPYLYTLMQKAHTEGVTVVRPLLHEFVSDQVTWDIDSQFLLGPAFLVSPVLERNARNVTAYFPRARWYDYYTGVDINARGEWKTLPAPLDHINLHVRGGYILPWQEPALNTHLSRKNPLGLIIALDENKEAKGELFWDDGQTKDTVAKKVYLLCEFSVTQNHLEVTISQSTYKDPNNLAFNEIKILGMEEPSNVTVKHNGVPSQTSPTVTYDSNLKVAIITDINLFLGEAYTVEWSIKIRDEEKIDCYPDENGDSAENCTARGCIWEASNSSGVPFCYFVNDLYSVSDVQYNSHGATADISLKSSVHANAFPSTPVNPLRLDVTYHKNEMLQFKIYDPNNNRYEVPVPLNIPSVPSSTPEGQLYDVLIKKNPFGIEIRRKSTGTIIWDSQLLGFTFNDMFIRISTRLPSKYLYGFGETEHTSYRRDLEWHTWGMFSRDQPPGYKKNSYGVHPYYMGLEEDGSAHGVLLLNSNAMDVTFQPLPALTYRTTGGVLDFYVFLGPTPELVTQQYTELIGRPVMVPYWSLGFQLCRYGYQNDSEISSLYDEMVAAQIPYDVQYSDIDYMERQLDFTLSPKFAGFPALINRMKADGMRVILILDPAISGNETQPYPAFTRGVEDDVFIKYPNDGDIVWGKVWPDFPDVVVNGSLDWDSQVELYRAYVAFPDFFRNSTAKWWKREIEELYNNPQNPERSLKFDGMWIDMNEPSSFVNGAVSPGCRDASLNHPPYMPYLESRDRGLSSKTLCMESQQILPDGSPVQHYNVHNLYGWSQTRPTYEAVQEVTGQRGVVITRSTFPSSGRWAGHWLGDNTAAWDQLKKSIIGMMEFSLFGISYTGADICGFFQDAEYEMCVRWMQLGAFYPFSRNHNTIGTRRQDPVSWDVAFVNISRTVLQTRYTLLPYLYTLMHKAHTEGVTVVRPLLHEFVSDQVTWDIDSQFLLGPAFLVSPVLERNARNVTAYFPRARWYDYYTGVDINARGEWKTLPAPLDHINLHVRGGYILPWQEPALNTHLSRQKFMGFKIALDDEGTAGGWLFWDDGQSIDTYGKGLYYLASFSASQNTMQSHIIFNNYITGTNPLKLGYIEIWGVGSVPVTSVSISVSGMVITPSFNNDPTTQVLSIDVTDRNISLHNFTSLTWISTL

Take `CSc1c(C#N)c(N)c(C#N)c(Cc2ccccc2)c1-c1ccccc1`: the inhibition was found to be 11.6% with Glycogen phosphorylase [1] and 24.5% in data set [2].

As to `COc1ccc(-c2c(C)c(C#N)c(N)c(C#N)c2SC)c(OC)c1`, the inhibition in data set [3] was determined as 10.5%; in [4], 25.6%; in the data set with Glycogen phosphorylase [1], 50%; in [2], 0.08%.

`COc1ccc(-c2c(C)c(N3CCCCC3)c(C#N)c(N)c2C#N)cc1`: the inhibition entry in data set [4] is “inactive”. The values for the inhibition (in the data set on Glycogen phosphorylase [1]; in [2]) were 15.7% and 33.3%, respectively.

For `CSc1c(C)c(-c2ccc(Cl)cc2)c(C#N)c(N)c1C#N`, the inhibition in data set [3] worked out at 6.7%; in data set [4] it was 7.3%; with Glycogen phosphorylase [1], 12.5%; in data set [2], 19.3%.

For the compound `CSc1c(C#N)c(N)c(C#N)c(-c2ccccc2)c1-c1ccccc1`, the figures for the Activity in the data set with Rattus norvegicus [5], with Rattus norvegicus [7] and in the data set on Rattus norvegicus [8] were 28.1%, 24.1% and “Non-toxic”, respectively. Also, the inhibition worked out at 10.5% in data set [3], 81.6% in data set [4] and 7.4% in [2]. In addition, the pIC50 in [6] is 4.24. The inhibition result in the data set on Glycogen phosphorylase [1] was “inactive”. Moreover, the concentration in solution in data set [9] (solubility) came to 0.13 µg/mL (≈ 0.381 µM).

Take `Cc1c(-c2ccccc2)c(C#N)c(N)c(C#N)c1N1CCC(C)CC1`: the inhibition result in [4] was “inactive”. In addition, the inhibition in the data set with Glycogen phosphorylase [1] came out at 2.3%; in data set [2] it was 10.9%.

As to `COc1ccc(-c2c(C#N)c(N)c(C#N)c(SC)c2-c2ccc(F)cc2)c(OC)c1`, the inhibition stood at 11.5% in [3], 28.2% in data set [4], 74.3% in the data set on Glycogen phosphorylase [1] and 1.9% in data set [2]. The same compound gave a pIC50 on Glycogen phosphorylase [10] of 4.10.

For the compound `COc1ccc(-c2c(C#N)c(N)c(C#N)c(SC)c2-c2ccccc2)cc1`, the results for the Activity with Rattus norvegicus [5], with Rattus norvegicus [7] and in the data set with Rattus norvegicus [8] were 36.9%, 26.5% and “Non-toxic”, respectively. Further, the inhibition in data set [3] is 5.7%; in data set [4], 61.5%; in the data set on Glycogen phosphorylase [1] it was 37.9%; in data set [2], 6.8%. The compound further had a pIC50 in data set [6] of 4.07.

As for `CSc1c(C#N)c(N)c(C#N)c(C)c1-c1ccccc1F`, in [3], the inhibition result was “inactive”. The values for the inhibition (in [4]; in the data set on Glycogen phosphorylase [1]; in data set [2]) were 40.2%, 20% and 8.2%, respectively.

Consider `COc1ccc(-c2c(C)c(SC)c(C#N)c(N)c2C#N)cc1`, for which the inhibition in [3] was 17.3%; in data set [4], 0%; with Glycogen phosphorylase [1], 37.5%; in [2], 12.3%.

With `Cc1c(-c2ccccc2)c(C#N)c(N)c(C#N)c1N1CCCCC1`, the inhibition in [4] is 31.1%; in the data set with Glycogen phosphorylase [1], 4.7%; in data set [2], 38.2%.

In the case of `CSc1c(C#N)c(N)c(C#N)c(C)c1-c1ccc(F)cc1`, the inhibition in data set [3] was determined as 17.3%; in data set [4], 3.6%; with Glycogen phosphorylase [1] it was 5%; in [2], 41.8%.

For the compound `CN(C)C(=N)NC(=N)N` [METFORMIN], the Activity with Rattus norvegicus [5] worked out at 21.9%; in the data set with Rattus norvegicus [7], 20.9%.

For the compound `COc1ccc(-c2c(C#N)c(N)c(C#N)c(SC)c2-c2ccc(F)cc2)cc1`, the Activity was 25.2% with Rattus norvegicus [5] and 22.1% with Rattus norvegicus [7]. Also, the inhibition stood at 13.4% in [3], 48.8% in [4] and 5.5% in data set [2]. The inhibition entry with Glycogen phosphorylase [1] was “inactive”.

As to `CSc1c(C)c(-c2ccccc2)c(C#N)c(N)c1C#N`, the inhibition in data set [3] stood at 6.7%; in the data set with Glycogen phosphorylase [1], 45%; in data set [2], 0.96%. For the same compound, the inhibition entry in data set [4] was “inactive”.

Regarding `COc1ccc(-c2c(C#N)c(N)c(C#N)c(SC)c2-c2ccc(OC)cc2)cc1`, the Activity is reported as 17.6% in the data set with Rattus norvegicus [5], 17.5% in the data set on Rattus norvegicus [7] and “Non-toxic” with Rattus norvegicus [8]. Moreover, the inhibition in [3] came to 14.4%; in data set [4], 76.9%; with Glycogen phosphorylase [1] it was 6.9%; in [2], 5.5%. The compound further showed a negative-log IC50 (pIC50) in [6] of 4.14.

Take `COc1ccc(-c2c(C)c(C#N)c(N)c(C#N)c2SC)cc1OC`: the inhibition in [3] turned out to be 6.7%; in data set [4], 0%; in the data set with Glycogen phosphorylase [1], 10%; in data set [2] it was 6.1%.

Consider `COc1ccc(-c2c(C#N)c(N)c(C#N)c(SC)c2-c2ccc(OC)c(OC)c2)cc1`, for which the inhibition was 25.9% in data set [3], 30.7% in data set [4], 13.8% in the data set on Glycogen phosphorylase [1] and 0.3% in data set [2].

As to `CSc1c(C#N)c(N)c(C#N)c(C)c1-c1ccc(C(F)(F)F)cc1`, the inhibition in [3] came to 22.1%; in data set [4], 58.5%; in the data set with Glycogen phosphorylase [1], 55%; in data set [2], 14.4%.
